Test [1] in a line: Effect on 5-HT/CaCl2 induced increase in intracellular calcium level in rat primary neuronal cells pretreated for 5 mins at 1 ug/ml after 20 mins in relative to control. The format is functional, Primary neuron. The essentials:
(§1)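 Rat cortical neurons from E17–18 Wistar embryos were grown serum-free on poly-L-lysine glass. They were loaded with 4 μM fura-2-AM for 1 h at 37 °C. Cells were preincubated 5 min with compound (0.01–10 µg/ml) in Ca/Mg-free Locke's, pH 7.4. 200 µM 5-HT plus 2.5 mM CaCl2 was added at 10 min. The 340/380 ratio increase was imaged over 20 min as % of DMSO/water control, ±SD of 3–5 experiments, ~90 cells each.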
(In general: A change in cytosolic calcium serves as a functional read-out for many receptors and channels.)

A further test relates to HeLa. Nature of the test: Cytotoxicity against HeLa cells at 10 ug/ml after 72 hrs by MTT assay. The following applies: Homo sapiens. The format is functional, cell-based. Summed up:
(§2)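 Cells exposed 72 h to a range of concentrations; viability by MTT colorimetric read at 595 nm after overnight incubation at 37 °C. PC12 grown in DMEM/10% FCS/5% horse serum; HeLa and L5178y in RPMI 1640/10% FCS; all at 37 °C, 5% CO2.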
In general terms: Tetrazolium dyes change colour on reduction, which living cells bring about.

In test [2] the test system is PC-12. Nature of the test: Cytotoxicity against PC12 cells at 10 ug/ml after 72 hrs by MTT assay. In kind it is functional, cell-based. The essentials:
as §2

For the next test, the system named is L5178Y. The test is described as follows: Cytotoxicity against L5178y cells at 10 ug/ml after 72 hrs by MTT assay. In kind it is functional, cell-based. Summed up:
as §2

For test [3], the system named is Neuron. The test is described as follows: Effect on NMDA/CaCl2 induced increase in intracellular calcium level in rat neuronal cells pretreated for 5 mins at 0.1 ug/ml after 20 mins in relative to control. The format is functional. The essentials: (§3)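 Rat cortical neurons were fura-2-loaded (4 μM, 1 h, 37 °C) and preincubated 5 min with 0.1, 1 or 10 µg/ml compound in Ca/Mg-free Locke's, pH 7.4. They were stimulated at 10 min with 200 µM NMDA plus 2.5 mM CaCl2. The fura-2 340/380 ratio change was followed for 20 min and set relative to the vehicle control (100%).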

Test [4] deals with Neuron. The test is described as follows: Effect on NMDA/CaCl2 induced increase in intracellular calcium level in rat neuronal cells pretreated for 5 mins at 10 ug/ml after 20 mins in relative to control. In kind it is functional. The essentials: as §3
Test [5] deals with Neuron. The test is described as follows: Effect on NMDA/CaCl2 induced increase in intracellular calcium level in rat neuronal cells pretreated for 5 mins at 1 ug/ml after 20 mins in relative to control. In kind it is functional. The essentials:
as §3

Test [6] deals with Neuron. The test is described as follows: Effect on L-glutamic acid/CaCl2 induced increase in intracellular calcium level in rat neuronal cells pretreated for 5 mins at 10 ug/ml after 20 mins in relative to control. The format is functional. The essentials:
(§4)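 Rat cortical neurons were loaded with 4 μM fura-2-AM, then preincubated 5 min with 0.1, 1 or 10 µg/ml compound in Ca/Mg-free Locke's, pH 7.4. 200 µM L-glutamic acid plus 2.5 mM CaCl2 was added at 10 min. The 340/380 nm ratio increase was recorded over 20 min and expressed as % of vehicle control.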

Test [7] has as its system Primary neuron. Nature of the test: Effect on 5-HT/CaCl2 induced increase in intracellular calcium level in rat primary neuronal cells pretreated for 5 mins at 10 ug/ml after 20 mins in relative to control. In kind it is functional, cell-based. The essentials: as §1
Test [8] deals with Neuron. Nature of the test: Effect on L-glutamic acid/CaCl2 induced increase in intracellular calcium level in rat neuronal cells pretreated for 5 mins at 0.1 ug/ml after 20 mins in relative to control. The format is functional. Summed up:
as §4

Test [9] in a line: Effect on 5-HT/CaCl2 induced increase in intracellular calcium level in rat primary neuronal cells pretreated for 5 mins at 0.03 ug/ml after 20 mins in relative to control. In kind it is functional, Primary neuron. The essentials:
as §1

A short description of test [10]: Effect on 5-HT/CaCl2 induced increase in intracellular calcium level in rat primary neuronal cells pretreated for 5 mins at 0.3 ug/ml after 20 mins in relative to control. The format is functional, Primary neuron. The essentials:
as §1

The subject of test [11] is Neuron. Nature of the test: Effect on L-glutamic acid/CaCl2 induced increase in intracellular calcium level in rat neuronal cells pretreated for 5 mins at 1 ug/ml after 20 mins in relative to control. The format is functional. Summed up: as §4
The test system of test [12] is Primary neuron. Nature of the test: Effect on 5-HT/CaCl2 induced increase in intracellular calcium level in rat primary neuronal cells pretreated for 5 mins at 3 ug/ml after 20 mins in relative to control. The format is functional, cell-based. The essentials:
as §1

The subject of test [13] is Suberites domuncula. The test is described as follows: Effect on 5-HT/CaCl2 induced increase in intracellular calcium level in Suberites domunculas sponge cell pretreated for 5 mins at 1 ug/ml in relative to control.
Test [14] can be described thus: Effect on 5-HT/CaCl2 induced increase in intracellular calcium level in rat primary neuronal cells pretreated for 5 mins at 0.1 ug/ml after 20 mins in relative to control. The format is functional, Primary neuron. The essentials:
as §1

For test [15], the system named is Primary neuron. Nature of the test: Effect on 5-HT/CaCl2 induced increase in intracellular calcium level in rat primary neuronal cells pretreated for 5 mins at 0.01 ug/ml after 20 mins in relative to control. In kind it is functional, cell-based. The essentials: as §1
The test system of test [16] is Suberites domuncula. Nature of the test: Effect on 5-HT/CaCl2 induced increase in intracellular calcium level in Suberites domunculas sponge cell pretreated for 5 mins at 0.1 ug/ml in relative to control.
In test [17] the test system is Primary neuron. Nature of the test: Effect on 5-HT/CaCl2 induced increase in intracellular calcium level in rat primary neuronal cells pretreated for 5 mins at 0.1 ug/ml after 10 mins. In kind it is functional, cell-based.
In a further test the test system is HEK293. Nature of the test: Effect on 5-HT/CaCl2 induced increase in intracellular calcium level in HEK cells pretreated for 5 mins at 1 ug/ml after 20 mins in relative to control. In kind it is functional, cell-based. Particulars: Homo sapiens. The essentials:
(§5)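 Cells on poly-L-lysine coverglass, loaded with 10 μM fura-2-AM (1 h, 37 °C), washed, held 1 h. In Ca2+/Mg2+-free Locke's solution pH 7.4, 1 μg/ml compound added for 5 min, then 200 μM 5-HT plus 2.5 mM CaCl2 at 10 min. 340/380 nm ratio recorded ≥20 min; rise vs 0.1% DMSO or water control set to 100%; three independent experiments, mean ± SD.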

Test [18] relates to PC-12. The test is described as follows: Effect on 5-HT/CaCl2 induced increase in intracellular calcium level in PC12 cells pretreated for 5 mins at 1 ug/ml after 20 mins in relative to control. In kind it is functional. Summed up:
as §5

In ChEMBL document CHEMBL1149630, “Damipipecolin and damituricin, novel bioactive bromopyrrole alkaloids from the Mediterranean sponge Axinella damicornis” (2007) one finds Activity data, which are given here for two compounds.

Activity calls are given as the source filed them. The rule behind the calls is not given here.

On to `O=C(O[C@@H]1CCN[C@@H](C(=O)O)C1)c1cc(Br)c[nH]1` [DAMIPIPECOLIN], for which the Activity in [1] is 38%; in the test with HeLa, “Not toxic”; in the test on PC-12 [2], “Not toxic”; in the test with L5178Y, “Not toxic”; in the test on Neuron [3], 114.1%; in the test on Neuron [4], 105.9%. In addition, the Activity is recorded as 70.4% in the test on Neuron [5]; 96.6% in the test on Neuron [6]; 83.3% in the test on Neuron [8]; 71.6% in test [9]; 29.7% in test [10]; 90.5% in the test with Neuron [11]. In addition, the Activity in test [14] is listed as 11.2%. For the same compound, the outcome with Primary neuron [7], in the test on Primary neuron [12], with Suberites domuncula [13], with Primary neuron [15] and in the test on Suberites domuncula [16] was inactive. In addition, the outcome in the test on Primary neuron [17] was Active.

With `C[N+]1(C)C[C@H](OC(=O)c2cc(Br)c[nH]2)C[C@@H]1C(=O)[O-]` [DAMITURICIN], the Activity result is “Not toxic” in the test on HeLa, “Not toxic” in the test with PC-12 [2], “Not toxic” in the test with L5178Y and 43.8% in the test on PC-12 [18]. Besides, the outcome in the test with HEK293 was inactive.
